This is a sample that favours compounds with a hit; in the whole collection about 1.2% have one here.
CR mimetic SO: yeast age-related superoxide inhibition as caloric restriction mimetic; S. cerevisiae aged cells, superoxide DHE fluorescence; stronger effect = lower value; superoxide response (% of plate mean), % at 10 µM; 330,000 compounds, 0.18% hits; AID 2690;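 active = superoxide response under a set limit, about three screen SD below normal, cut at about 65% in these data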;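 also: yeast aged for seven days with compound at 30 °C before DHE staining; 100% = average MFI of all compound-treated wells on the plate with controls excluded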
ASAP1 inh: blocks human ASAP1-stimulated Arf1 GTP hydrolysis; Q9ULH1; GDP FP detection; inhibition, % at 16.5 µM; 360,000 compounds, 0.19% hits; AID 624377; in the data active = inhibition above about 25%;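 also: 0% = vehicle with enzyme and substrate and 100% = no enzyme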
procasp7 counter: counter-screen: procaspase-7 (human) activation | recombinant procaspase-7, Ac-DEVD-pNA absorbance 405 nm; D23A/D198A/D206A triple mutant, cannot self-cleave; scale: DMSO 0, 5 µM enzyme 100 | activation, % at 8.5 µM | 330,000 compounds, 0.093% hits | AID 463210;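 active = percent activation above the screen-wide mean plus 3 SD, cut at about 25% in these data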
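Detection: p-Nitroaniline absorbance at 405 nm, read at 0 and 120 min; system: Uncleavable procaspase-7 mutant enzyme; evaluation: % activation from two-timepoint absorbance difference, scaled to controls; times: 1 h enzyme–compound preincubation and 2 h substrate reaction, both 25 °C; buffer or medium: Zinc-free HEPES pH 7.4 with 300 mM NaCl, 0.01% Triton X-100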
ARFGAP1 inh: rat ARFGAP1 inhibition. AID 651572. Arfgap1-stimulated ARF1 GTP hydrolysis, GDP FP detection. 360,000 compounds, 0.26% hits. inhibition, % at 16.5 µM;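 active = inhibition above a per-plate limit, mean inhibition of low control wells plus 3 SD, cut at about 25% in these data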;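 also: 0% = DMSO wells with enzyme and 100% = wells lacking Arfgap1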
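Assay system: purified rat His6-Arfgap1 residues 1-136 (GAP domain); Reagent: human Δ17 ARF1 bound to GTP; Dosing: 16.5 µM single point, 1.26% DMSO; Times: GTP hydrolysis reaction 2 h at 25 °C; Signal: FP, GDP Alexa 633 tracer displaced from anti-GDP antibody, 620/688 nm; Measure: % inhibition from polarization.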
LANA-H2B inh: blocks KSHV LANA binding to histone H2A/H2B. 320,000 compounds, 0.6% hits. cell-free LANA-H2A/H2B peptide, fluorescence polarization. AID 2629. Q9QR71. inhibition, % (concentration not given with the values); in the data active = inhibition mostly above about 10%, no sharp cut-off; inactive = mostly below about 6.7%
proCasp3 act: activates human procaspase-3; P42574; AID 463141; activation, % at 8.5 µM; recombinant procaspase-3 D3A, Ac-DEVD-pNA absorbance 405 nm; 330,000 compounds, 0.11% hits;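 active = activation above the mean of all tested compounds plus 3 SD, cut at about 21% in these data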;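 also: 0% = DMSO alone and 100% = DMSO wells spiked with extra 5 µM PC-3 D3A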
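Test system: Procaspase-3 D3A mutant, all three cleavage aspartates alanine | Dosing: Single dose, 8.5 µM nominal compound, 0.8% DMSO | Schedule: 1 h preincubation, 2 h reaction | Technique: 405 nm absorbance of p-nitroaniline, reads at 0 and 120 min | Repeats: One well per compound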
* marks the source's active call; other numbers are inactive results; nt = not tested or not shown; + = active, no number; ! = not confirmed by another sample.

SMILES	CR mimetic SO	ASAP1 inh	procasp7 counter	ARFGAP1 inh	LANA-H2B inh	proCasp3 act
C=CCNC(=O)/C(C#N)=C\c1cc(Cl)c(OCC)c(OC)c1	63*	8	4	-1	-1	8
Cc1ccc(NS(=O)(=O)c2cccc(C(=O)NCC(c3cccs3)N3CCOCC3)c2)cc1 (stereo not drawn)	86	19	1	-12	nt	0
O=C(COc1ccc(Br)cc1)NCCCn1ccnc1	99	13	-9	-7	-1	3
COc1ccc(-c2nn(CCC#N)cc2C(=O)Nc2cccc(C(=O)O)c2)cc1OC	102	-4	nt	-1	-1	nt
O=C(/C=C/c1ccc(Cl)cc1)N1CCOCC1	100	-9	1	-3	-4	1
CCOC(=O)C1CCCN(c2nc3ccccc3nc2C(C#N)C(=O)OCCOC)C1 (stereo not drawn)	114	3	-10	8	20*	1
CCOC(=O)C1C(=O)OC2(CCOC(C)(C)C2)C1C(=O)OCC (stereo not drawn)	102	5	9	13	29*	4
N#C/C(=C\Nc1ccc2cn[nH]c2c1)c1nc(-c2ccc(Cl)cc2)cs1	120	29*	-6	15	0	0
CS(=O)(=O)N(CC(O)Cn1c2ccccc2c2ccccc21)c1ccccc1 (stereo not drawn)	114	12	-2	12	-3	7
CC(C)(C)C(=O)Nc1ccc(F)cc1[N+](=O)[O-]	104	2	1	2	12*	9
O=C(NC(=S)NCc1ccccc1)C1CC1	102	-6	7	0	16*	-4
Cc1cccc(C)c1NC(=O)CN(C)C(C)C(=O)NCC(=O)Nc1ccc(F)c(F)c1F (stereo not drawn)	100	-18	-8	-7	187*	5
COc1ccc(S(=O)(=O)N2CCOCC2)cc1NC(=O)CN1CCN(C)CC1	103	-8	5	-8	0	10
O=C1N=C(N2CCOCC2)SC1=Cc1ccco1	nt	-2	nt	7	nt	nt
Cc1nn(-c2ccccc2)c(Cl)c1CN(C(=O)CCl)c1cccc2ccccc12	93	3	-13	-13	-2	-1
O=S(=O)(c1cccc(-c2cn3ccccc3n2)c1)N1CCCCC1	107	-2	3	-10	18*	-4
C[C@@H]1CCCCO[C@H](CN(C)C)[C@H](C)CN([C@@H](C)CO)C(=O)c2cc(NC(=O)Nc3ccc(C(F)(F)F)cc3)ccc2O1	nt	5	nt	4	nt	nt
COc1cc(N)c2ncccc2c1SC	nt	-13	nt	-6	nt	nt
CCOC(=O)C(C(=O)OCC)C(Nc1ccc(Br)cc1)c1ccccc1 (stereo not drawn)	126	2	0	-4	-1	-3
CNCCCC12CCC(c3ccccc31)c1ccccc12	97	11	9	-6	9.6*!	-5
CCN(C(=O)CN1CCCC(C)C1)c1c(N)n(Cc2ccccc2)c(=O)[nH]c1=O (stereo not drawn)	86	-5	7	8	13*	10
COc1ccc(CCC(=O)Nc2c(-c3ccc(N(C)C)cc3)[nH][nH]c2=O)cc1	nt	49*	nt	-3	nt	nt
Nc1[nH]c(C(=O)c2ccccc2)c(-c2ccc(Cl)cc2)c1C(=O)c1c[nH]c2cc(F)ccc12	nt	12	nt	3	nt	nt
COc1ccc(N=CC2=C(Nc3ccc(OC)cc3)c3c(C)nn(-c4ccccn4)c3CC2)cc1	116	nt	-22	nt	60*	-21
O=C(O)c1ccc(CS(=O)c2cccc(C(F)(F)F)c2)o1 (stereo not drawn)	102	9	1	-4	119*	-3
SMILES	CR mimetic SO	ASAP1 inh	procasp7 counter	ARFGAP1 inh	LANA-H2B inh	proCasp3 act
COc1cc(OC)cc(C(=O)NNC(=S)NC2CC2)c1	88	5	-16	2	0	5
O=C(C[C@@H]1C/C=C/CCCC(=O)O[C@H](c2ccccc2)CNC1=O)N[C@H](CO)Cc1ccccc1	96	3	-2	2	10*	8
CCOC(=O)C(c1ccccc1)C(Nc1ccc(F)cc1)c1ccccn1 (stereo not drawn)	102	-6	-8	12	21*	-1
O=[N+]([O-])c1ccccc1S(=O)(=O)N(CC1CO1)c1ccccc1 (stereo not drawn)	97	13	-6	-12	13*	-8
CCn1cc(C(=O)OCC(=O)c2cc(C)n(-c3cccc(C(F)(F)F)c3)c2C)c(=O)c2ccc(C)nc21	84	-2	-7	-6	54*	-5
O=C(NCCCN1CCCC1)Nc1cccc2ccccc12	89	-2	9	9	14*	3
CCOC(=O)C1=C(C(=O)OCC)C2N(Cc3ccc(C#N)cc3)c3ccccc3[C@@]23C[C@@H](C(=O)OC)N(S(=O)(=O)c2ccc(C#N)cc2)C3=N1 (stereo partly drawn)	nt	3	nt	6	nt	nt
O=[N+]([O-])c1ccc(C(=S)N2CCCC2)cc1	100	3	-17	-8	+	4
Cc1ccc(F)c(S(=O)(=O)NC(=O)C2(C)CCN2C(=O)C2(c3ccc(Cl)cc3)CCC2)c1 (stereo not drawn)	nt	3	nt	0	nt	nt
Cc1ccc([C@H]2C(C(=O)O)=CC[C@@H](c3ccc(C)cc3)N2S(=O)(=O)c2ccc(C)cc2)cc1	107	-3	-4	-13	+	0
CCN(C[C@H]1N[C@@](C)(C(=O)OC)[C@H]2C(=O)N(C)C(=O)[C@@H]12)C(=O)c1ccc(C)cc1	99	5	-1	-5	67*	9
Cc1nc(C2CC(=O)OC23CCCCC3)cs1 (stereo not drawn)	116	19	-2	2	-5.5*	3
Cc1ccc(OCc2nnc(SCC(=O)Nc3sc(C)c(C)c3C#N)n2C)cc1	103	-4	3	15	0	-1
CC(NC(=O)C(=O)NN=C1CCCCCCCCCCC1)c1ccccc1 (stereo not drawn)	106	1	-1	-11	12*	-1
Cc1cc(-c2ccccc2)nc2c(Br)c(=O)[nH]n12	107	-18	-26	17	13*	-10
Cc1ccc(-n2c(=O)[nH]cc(C(=O)Nc3ccc4c(c3)OCO4)c2=O)cc1C	102	-10	9	6	-2	6
CCCCCCCCN1C(=O)[C@H](CC(=O)N2CCSCC2)C[C@@]2(C(=O)OC)CCCCC=C12	nt	9	nt	9	nt	nt
Cc1cccc(NC(=O)CSc2nnc(-c3ccc(S(=O)(=O)N4CCCC4)cc3)o2)c1	80	nt	4	nt	-6	-1
CC1=CC(=C(C#N)C#N)c2ccccc2N1C	83	12	-6	6	46*	0
COC(=O)c1cc2c(c3c4cc(F)ccc4n(S(=O)(=O)c4cccc(C)c4)c13)C(=O)N(Cc1ccco1)C2	nt	2	nt	4	nt	nt
O=C(CCOc1ccccc1)NCC(c1ccco1)N1CCCCC1 (stereo not drawn)	105	-6	9	8	7.9*	-4
COC(=O)/C=C1\S/C(=N\N=C\CC(=O)OC)NC1=O	109	1	6	4	-4	-4
CC(C)c1[nH]nc2c1C(c1cccc(C(F)(F)F)c1)NC2=O (stereo not drawn)	nt	2	nt	-15	nt	nt

Screens: PubChem, several laboratories
